Measured values as given in publication PMC4415995 (Advances in Therapy, 2015).

Tests used:
[1] = system: Japanese patients with T2DM; assay: Clinical laboratory tests and vital signs, 7-day once-daily dosing; assay type: in vivo, human
Summary of the method: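 Randomized, single-blind, placebo-controlled, parallel-group study in Japanese T2DM outpatients (HbA1c 6.9–10.5%, FPG ≥126 mg/dL, stable diet 4 weeks, age 20–74 y). Test compound 0.5, 1, 2.5 or 5 mg or placebo was given orally once daily for 7 days before breakfast. Safety set was all dosed patients. AEs were coded in MedDRA 12.1 and graded mild/moderate/severe, with drug relation judged by the investigator. Labs, vital signs, body weight and ECG were also recorded.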

SGLT1 = conditions: SGLT2 vs SGLT1; cited from earlier work
healthy Japanese males = conditions: healthy subjects on luseogliflozin; cited from earlier work

CCOc1ccc(Cc2cc([C@@H]3S[C@H](CO)[C@@H](O)[C@H](O)[C@H]3O)c(OC)cc2C)cc1 [Luseogliflozin, (1S)-1,5-anhydro-1-[5-(4-ethoxybenzyl)-2-methoxy-4-methylphenyl]-1-thio-D-glucitol]
SBP, change from baseline ([1]; 1 mg OD, Day 1): 3.5 ± 9.6 mmHg | Serum calcium, change from baseline ([1]; 1 mg OD, Day 1): -0.19 ± 0.16 mg/dL | Serum phosphorus, change from baseline ([1]; 1 mg OD, Day 1): 0.57 ± 0.32 mg/dL | Urinary NAG, change from baseline ([1]; 1 mg OD, Day 1): −0.33 ± 0.99 U/L | Urinary calcium, change from baseline ([1]; 1 mg OD, Day 1): 0.00 ± 0.00 g/day | Urinary phosphorus, change from baseline ([1]; 1 mg OD, Day 1): -0.13 ± 0.10 g/day | Urinary type IV collagen, change from baseline ([1]; 1 mg OD, Day 1): −0.44 ± 0.61 μg/g creatinine | Urinary uric acid, change from baseline ([1]; 1 mg OD, Day 1): 0.08 ± 0.07 g/day | Urinary β2-microglobulin, change from baseline ([1]; 1 mg OD, Day 1): -8.5 ± 31.3 µg/L | Cystatin C, change from baseline ([1]; 1 mg OD, Day 7): -0.061 ± 0.043 mg/L | DBP, change from baseline ([1]; 1 mg OD, Day 7): −0.8 ± 6.6 mmHg | Hematocrit, change from baseline ([1]; 1 mg OD, Day 7): −2.68 ± 0.89% | SBP, change from baseline ([1]; 1 mg OD, Day 7): −2.4 ± 12.8 mmHg | Serum calcium, change from baseline ([1]; 1 mg OD, Day 7): -0.41 ± 0.14 mg/dL | Serum phosphorus, change from baseline ([1]; 1 mg OD, Day 7): 0.20 ± 0.21 mg/dL | Urinary NAG, change from baseline ([1]; 1 mg OD, Day 7): 0.73 ± 0.80 U/L | Urinary calcium, change from baseline ([1]; 1 mg OD, Day 7): 0.00 ± 0.00 g/day | Urinary phosphorus, change from baseline ([1]; 1 mg OD, Day 7): 0.00 ± 0.13 g/day | Urinary type IV collagen, change from baseline ([1]; 1 mg OD, Day 7): 0.66 ± 1.22 μg/g creatinine | Urinary uric acid, change from baseline ([1]; 1 mg OD, Day 7): -0.03 ± 0.20 g/day | Urinary β2-microglobulin, change from baseline ([1]; 1 mg OD, Day 7): 17.3 ± 54.9 µg/L | Cystatin C, change from baseline ([1]; 2.5 mg OD, Day 1): 0.016 ± 0.060 mg/L | DBP, change from baseline ([1]; 2.5 mg OD, Day 1): −4.3 ± 5.6 mmHg | Hematocrit, change from baseline ([1]; 2.5 mg OD, Day 1): −0.58 ± 1.48% | SBP, change from baseline ([1]; 2.5 mg OD, Day 1): −5.6 ± 9.5 mmHg | Serum calcium, change from baseline ([1]; 2.5 mg OD, Day 1): -0.15 ± 0.23 mg/dL | Serum phosphorus, change from baseline ([1]; 2.5 mg OD, Day 1): 0.68 ± 0.23 mg/dL | Urinary NAG, change from baseline ([1]; 2.5 mg OD, Day 1): −0.68 ± 1.33 U/L | Urinary calcium, change from baseline ([1]; 2.5 mg OD, Day 1): -0.01 ± 0.04 g/day | Urinary phosphorus, change from baseline ([1]; 2.5 mg OD, Day 1): -0.24 ± 0.07 g/day | Urinary type IV collagen, change from baseline ([1]; 2.5 mg OD, Day 1): −0.05 ± 1.13 μg/g creatinine | Urinary uric acid, change from baseline ([1]; 2.5 mg OD, Day 1): -0.01 ± 0.04 g/day | Urinary β2-microglobulin, change from baseline ([1]; 2.5 mg OD, Day 1): -11.0 ± 44.9 µg/L | Cystatin C, change from baseline ([1]; 2.5 mg OD, Day 7): -0.064 ± 0.054 mg/L | DBP, change from baseline ([1]; 2.5 mg OD, Day 7): −6.1 ± 5.6 mmHg | Hematocrit, change from baseline ([1]; 2.5 mg OD, Day 7): −2.89 ± 1.81% | SBP, change from baseline ([1]; 2.5 mg OD, Day 7): −8.8 ± 10.9 mmHg | Serum calcium, change from baseline ([1]; 2.5 mg OD, Day 7): -0.40 ± 0.27 mg/dL | Serum phosphorus, change from baseline ([1]; 2.5 mg OD, Day 7): 0.38 ± 0.29 mg/dL | Urinary NAG, change from baseline ([1]; 2.5 mg OD, Day 7): −0.08 ± 1.26 U/L | Urinary calcium, change from baseline ([1]; 2.5 mg OD, Day 7): 0.00 ± 0.05 g/day | Urinary phosphorus, change from baseline ([1]; 2.5 mg OD, Day 7): -0.03 ± 0.17 g/day | Urinary type IV collagen, change from baseline ([1]; 2.5 mg OD, Day 7): 0.21 ± 1.85 μg/g creatinine | Urinary uric acid, change from baseline ([1]; 2.5 mg OD, Day 7): -0.06 ± 0.07 g/day | Urinary β2-microglobulin, change from baseline ([1]; 2.5 mg OD, Day 7): 5.5 ± 44.0 µg/L | Cystatin C, change from baseline ([1]; 5 mg OD, Day 1): 0.028 ± 0.042 mg/L | DBP, change from baseline ([1]; 5 mg OD, Day 1): 0.6 ± 6.0 mmHg | Hematocrit, change from baseline ([1]; 5 mg OD, Day 1): −0.54 ± 0.85% | SBP, change from baseline ([1]; 5 mg OD, Day 1): −1.3 ± 12.5 mmHg | Serum calcium, change from baseline ([1]; 5 mg OD, Day 1): -0.10 ± 0.20 mg/dL | Serum phosphorus, change from baseline ([1]; 5 mg OD, Day 1): 1.08 ± 0.37 mg/dL | Urinary NAG, change from baseline ([1]; 5 mg OD, Day 1): −0.81 ± 1.01 U/L | Urinary calcium, change from baseline ([1]; 5 mg OD, Day 1): -0.01 ± 0.04 g/day | Urinary phosphorus, change from baseline ([1]; 5 mg OD, Day 1): -0.24 ± 0.11 g/day | Urinary type IV collagen, change from baseline ([1]; 5 mg OD, Day 1): 0.11 ± 0.97 μg/g creatinine | Urinary uric acid, change from baseline ([1]; 5 mg OD, Day 1): 0.08 ± 0.12 g/day | Urinary β2-microglobulin, change from baseline ([1]; 5 mg OD, Day 1): -1.3 ± 13.5 µg/L | Cystatin C, change from baseline ([1]; 5 mg OD, Day 7): -0.027 ± 0.065 mg/L | DBP, change from baseline ([1]; 5 mg OD, Day 7): −3.1 ± 6.0 mmHg | Hematocrit, change from baseline ([1]; 5 mg OD, Day 7): −1.66 ± 1.99% | SBP, change from baseline ([1]; 5 mg OD, Day 7): −11.3 ± 11.8 mmHg | Serum calcium, change from baseline ([1]; 5 mg OD, Day 7): -0.16 ± 0.45 mg/dL | Serum phosphorus, change from baseline ([1]; 5 mg OD, Day 7): 0.42 ± 0.39 mg/dL | Urinary NAG, change from baseline ([1]; 5 mg OD, Day 7): −0.11 ± 1.18 U/L | Urinary calcium, change from baseline ([1]; 5 mg OD, Day 7): -0.03 ± 0.05 g/day | Urinary phosphorus, change from baseline ([1]; 5 mg OD, Day 7): -0.01 ± 0.14 g/day | Urinary type IV collagen, change from baseline ([1]; 5 mg OD, Day 7): 0.31 ± 1.26 μg/g creatinine | Urinary uric acid, change from baseline ([1]; 5 mg OD, Day 7): 0.01 ± 0.10 g/day | Urinary β2-microglobulin, change from baseline ([1]; 5 mg OD, Day 7): 1.4 ± 20.3 µg/L | IC50 for SGLT2 lower than IC50 for SGLT1 (selectivity) (SGLT1): 1765 fold | mean UGE (healthy Japanese males): 58.0 g/day
